# Calls of active or inactive are those of the source. The calls are words filed in the database; no cut-off is given here.
# Key:
# [1] = system: SW-620; experiment: Cytotoxicity against human SW620 cells assessed as cell growth inhibition at 10 uM after 48 hrs; assay type: functional; details: SW-620, 48 h, read-out: GI
# Method in brief: (§1)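 Cells seeded at 10^5 per well in RPMI 1640/10% FBS at 37 °C. Subconfluent cells exposed to 0, 0.1, 0.5, 1, 2, 5 or 10 μM for 48 h, or to 10 μM for 24, 48 and 72 h; ethanol vehicle, at most 0.01% v/v final. Cells trypsinized and counted by hemocytometer. Viability as % of control, means ± SD, three experiments in triplicate.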
# [2] = system: SW-620; experiment: Cell cycle arrest in human SW620 cells assessed as accumulation at S phase at 1 uM after 48 hrs using propidium iodide staining by flow cytometry (reference value: 43.1 +/- 1%); assay type: functional
# [3] = system: HCT-116; experiment: Induction of apoptosis in human HCT116 cells assessed as reduction of Bcl-2 protein expression at 0.1 to 10 uM after 24 hrs by immunoblotting; assay type: functional, cell-based
# Method in brief: (§2)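 HCT-116 or SW-620 cells treated with 0–10 μM for 24 h, lysed, and run on 15% SDS-PAGE immunoblots. Probed for Bcl-2 (1:1000), Bax (1:500), caspase-9/-3 and their cleaved forms (1:1000), and β-actin (1:1000). Bands quantified by densitometry; means ± SD of three experiments in duplicate.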
# [4] = system: HCT-116; experiment: Induction of apoptosis in human HCT116 cells at 10 uM after 48 hrs using Annexin V-FITC and propidium iodide staining by flow cytometry (reference value: 7.6 +/- 3%); assay type: functional
# Method in brief: (§3)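 Subconfluent cells in RPMI 1640 + 10% FBS treated with 0–10 μM for 48 h. Harvested cells incubated 10 min with FITC-annexin V/PI, then analysed by flow cytometry (488/525 nm for annexin V-FITC, 488/675 nm for PI). Reported as % apoptotic cells, means ± SD of three experiments in triplicate.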
# [5] = system: SW-620; experiment: Cell cycle arrest in human SW620 cells assessed as accumulation at S phase at 5 uM after 48 hrs using propidium iodide staining by flow cytometry (reference value: 43.1 +/- 1%); assay type: functional
# [6] = system: SW-620; experiment: Induction of apoptosis in human SW620 cells assessed as increase of Bax protein expression after 24 hrs by immunoblotting; assay type: functional, cell-based; method in brief: as §2
# [7] = system: SW-620; experiment: Cell cycle arrest in human SW620 cells assessed as accumulation at G2/M phase at 10 uM after 48 hrs using propidium iodide staining by flow cytometry (reference value: 9.1 +/- 0.3%); assay type: functional
# [8] = system: SW-620; experiment: Antitumor activity against human SW620 cells xenografted in BALB/c-nude mouse assessed as reduction of tumor weight at 100 mg/kg, po administered every other day from day 2 to 21 (reference value: 417 mg); assay type: functional
# Method in brief: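 Male BALB/c-nude mice; 2 × 10^6 tumour cells in 0.2 mL PBS injected intradermally into the flank on day 0, n = 10 per group. Oral dosing every other day for 3 weeks, starting 2 days after inoculation. Caliper tumour volume = (width)2 × length/2, measured periodically. Tumours excised and weighed at day 21. Means ± SE.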
# [9] = system: HCT-116; experiment: Induction of apoptosis in human HCT116 cells at 5 uM after 48 hrs using Annexin V-FITC and propidium iodide staining by flow cytometry (reference value: 7.6 +/- 3%); assay type: functional; method in brief: as §3
# [10] = system: HCT-116; experiment: Induction of apoptosis in human HCT116 cells assessed as increase of expression of cleaved caspase-9 and caspase-3 after 24 hrs by immunoblotting; assay type: functional, cell-based; method in brief: as §2
# [11] = system: SW-620; experiment: Decrease of cyclin E expression in human SW620 cells after 24 hrs by immunoblotting; assay type: functional, cell-based
# Method in brief: (§4)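 HCT-116 or SW-620 cells exposed to 0–10 μM for 24 h. Cells lysed in Tris/NaCl/EDTA/1% Triton X-100 buffer with protease and phosphatase inhibitors at 4 °C, protein measured by BCA. Lysates run on 10–12.5% SDS-PAGE and immunoblotted, ECL detection. Cdk2, cyclin A and cyclin E antibodies used at 1:500; β-actin as loading control.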
# [12] = system: SW-620; experiment: Cytotoxicity against human SW620 cells expressing p21 siRNA at 10 uM after 24 hrs by trypan blue staining; assay type: functional, cell-based
# Method in brief: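 Cells plated at 5 × 10^4 per well and transfected with 100 nM scrambled or p21 siRNA in OPTI-MEM for 4 h. Complete RPMI medium was added and cells grown a further 24 h, then exposed to 10 μM for 24 h. Viability measured by direct count after trypan blue staining. Morphology viewed by phase-contrast at 200×. Means ± SD, three experiments in triplicate.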
# [13] = system: SW-620; experiment: Induction of apoptosis in human SW620 cells assessed as increase of expression of cleaved caspase-9 and caspase-3 after 24 hrs by immunoblotting; assay type: functional, cell-based; method in brief: as §2
# [14] = system: SW-620; experiment: Cytotoxicity against human SW620 cells assessed as cell death at 2 uM after 48 hrs; assay type: functional, cell-based; method in brief: as §1
# [15] = system: HCT-116; experiment: Cell cycle arrest in human HCT116 cells assessed as accumulation at G2/M phase at 1 uM after 48 hrs using propidium iodide staining by flow cytometry (reference value: 7.1 +/- 0.3%); assay type: functional
# [16] = system: HCT-116; experiment: Cell cycle arrest in human HCT116 cells assessed as accumulation at S phase at 5 uM after 48 hrs using propidium iodide staining by flow cytometry (reference value: 36.3 +/- 1.7%); assay type: functional
# [17] = system: HCT-116; experiment: Cell cycle arrest in human HCT116 cells assessed as accumulation at G0/G1 phase at 0.1 uM after 48 hrs using propidium iodide staining by flow cytometry (reference value: 56.7 +/- 1.9%); assay type: functional
# [18] = system: SW-620; experiment: Cell cycle arrest in human SW620 cells assessed as accumulation at S phase at 0.5 uM after 48 hrs using propidium iodide staining by flow cytometry (reference value: 43.1 +/- 1%); assay type: functional
# [19] = system: SW-620; experiment: Effect on p27 expression in p53 deficient human SW620 cells at 0.5 to 10 uM after 24 hrs by immunoblotting; assay type: functional, cell-based
# [20] = system: HCT-116; experiment: Decrease of Cdk2 expression in human HCT116 cells after 24 hrs by immunoblotting; assay type: functional, cell-based; method in brief: as §4
# [21] = system: SW-620; experiment: Decrease of Cdk2 expression in human SW620 cells after 24 hrs by immunoblotting; assay type: functional, cell-based; method in brief: as §4
# [22] = system: HCT-116; experiment: Cytotoxicity against human HCT116 cells assessed as cell viability at 10 uM after 48 to 72 hrs; assay type: functional, cell-based; method in brief: as §1
# [23] = system: SW-620; experiment: Cell cycle arrest in human SW620 cells assessed as accumulation at S phase after 48 hrs using propidium iodide staining by flow cytometry; assay type: functional, cell-based
# [24] = system: HCT-116; experiment: Induction of apoptosis in human HCT116 cells assessed as increase of Bax protein expression after 24 hrs by immunoblotting; assay type: functional, cell-based; method in brief: as §2
# [25] = system: SW-620; experiment: Cell cycle arrest in human SW620 cells assessed as accumulation at G2/M phase at 0.5 uM after 48 hrs using propidium iodide staining by flow cytometry (reference value: 9.1 +/- 0.3%); assay type: functional
smiles,measurement,setting,value
CC(C)c1cccc(=O)c(O)c1 [HINOKITIOL],inhibition of growth at 10 µM,[1],63%
same,Activity,[2],47.7%
same,Activity,[3],Active
same,Activity,[4],24.7%
same,Activity,[5],51.9%
same,Activity,[6],Dose-dependent effect
same,Activity,[7],1.5%
same,Activity,[8],252 mg
same,Activity,[9],15.6%
same,Activity,[10],Dose-dependent effect
same,Activity,[11],Dose-dependent effect
same,Activity,[12],inactive
same,Activity,[13],Dose-dependent effect
same,Activity,[14],Active
same,Activity,[15],7.7%
same,Activity,[16],43.5%
same,Activity,[17],58.1%
same,Activity,[18],43.3%
same,Activity,[19],inactive
same,Activity,[20],Dose-dependent effect
same,Activity,[21],Dose-dependent effect
same,Activity,[22],Active
same,Activity,[23],Dose-dependent effect
same,Activity,[24],Dose-dependent effect
same,Activity,[25],8.4%

# — ChEMBL document CHEMBL3091462 (J Nat Prod, 2013)
